{"data": "Published values pooled from the literature", "SLC18A2": "Synaptic vesicular amine transporter (SLC18A2, Homo sapiens, UniProt Q05940)", "CA1": "Carbonic anhydrase 1 (CA1, Homo sapiens, UniProt P00915)", "LATS1": "Serine/threonine-protein kinase LATS1 (LATS1, Homo sapiens, UniProt O95835)", "note": "Compare with care: the assays were run in different laboratories."}
{"SMILES": "COc1cc2ncnc(Nc3ccc(F)c(Cl)c3)c2cc1NC(=O)/C=C/CN1CCCCC1", "target": "SLC18A2", "assay": "transporter uptake, inhibitor, radiometric", "setting": "cell membranes", "IC50 [µM]": 0.433}
{"SMILES": "O=C(O)COCCN1CCN(C(c2ccccc2)c2ccc(Cl)cc2)CC1 (centres unmarked)", "target": "CA1", "assay": "enzyme activity, inhibitor, absorbance", "setting": "pH 7.4", "IC50 [µM]": 14.6}
{"SMILES": "Cc1cc(-c2ccnc3[nH]cc(F)c23)cc(F)c1[C@@]1(O)[C@H](C)CN(C2CCS(=O)(=O)CC2)C[C@@H]1C", "target": "LATS1", "assay": "target engagement in cells, BRET", "IC50 [µM]": 0.136}
{"SMILES": "Nc1nc2c(ncn2COCCO)c(=O)[nH]1", "target": "CA1", "assay": "enzyme activity, inhibitor, absorbance", "setting": "pH 7.4", "IC50 [µM]": 10.8}
{"SMILES": "OC1(c2ccc(-c3ccnc4[nH]cc(F)c34)cc2)CNC1", "target": "LATS1", "assay": "target engagement in cells, BRET", "IC50 [µM]": 28.4}
{"SMILES": "OCCOCCN1CCN(C(c2ccccc2)c2ccc(Cl)cc2)CC1 (centres unmarked)", "target": "CA1", "assay": "enzyme activity, inhibitor, absorbance", "setting": "pH 7.4", "IC50 [µM]": 15.1}
{"SMILES": "Cc1cc(-c2ccnc3[nH]cc(F)c23)cc(F)c1[C@@]1(O)[C@H](C)CN(C2COC2)C[C@@H]1C", "target": "LATS1", "assay": "target engagement in cells, BRET", "IC50 [µM]": 0.058}
{"SMILES": "Clc1ccc(Cn2c(CN3CCCC3)nc3ccccc32)cc1", "target": "SLC18A2", "assay": "transporter uptake, inhibitor", "IC50 [µM]": 7.23}
{"SMILES": "C=CCNc1c2c([nH]c(=O)c1C(=O)OCC)CCC2", "target": "Gag-Pol polyprotein, reverse transcriptase (gag-pol, Human immunodeficiency virus 1, UniProt P03366)", "assay": "enzyme activity, inhibitor", "IC50 [µM]": "> 100"}
{"SMILES": "CC(C)[C@H](N)C(=O)OCCOCn1cnc2c(=O)[nH]c(N)nc21", "target": "Carbonic anhydrase 2 (CA2, Homo sapiens, UniProt P00918)", "assay": "enzyme activity, inhibitor, absorbance", "setting": "pH 7.4", "IC50 [µM]": 9.1}
{"SMILES": "CCCCN(CCCC)CCC(O)c1cc2c(Cl)cc(Cl)cc2c2cc(C(F)(F)F)ccc12 (centres unmarked)", "target": "SLC18A2", "assay": "transporter uptake, inhibitor, radiometric", "setting": "cell membranes", "IC50 [µM]": 0.94}
{"SMILES": "CCOCCn1c(C2CCN(CCc3ccc(C(C)(C)C(=O)O)cc3)CC2)nc2ccccc21", "target": "CA1", "assay": "enzyme activity, inhibitor, absorbance", "setting": "pH 7.4", "IC50 [µM]": 14}
{"SMILES": "OC1(c2ccc(-c3ccnc4[nH]cc(F)c34)cc2)CCNC1 (centres unmarked)", "target": "LATS1", "assay": "target engagement in cells, BRET", "IC50 [µM]": 10.3}
{"SMILES": "NC(=O)c1nnn(Cc2cc(Cl)c(C(=O)c3ccc(Cl)cc3)c(Cl)c2)c1N", "target": "Alpha-2A adrenergic receptor (ADRA2A, Homo sapiens, UniProt P08913)", "assay": "cAMP, antagonist", "IC50 [µM]": 0.612}
{"SMILES": "CCOc1ccccc1OCCN[C@H](C)Cc1ccc(OC)c(S(N)(=O)=O)c1", "target": "SLC18A2", "assay": "transporter uptake, inhibitor", "IC50 [µM]": 1.86}
{"SMILES": "OC1(c2ccc(-c3ccnc4[nH]cc(F)c34)cc2)CCCNC1 (centres unmarked)", "target": "LATS1", "assay": "target engagement in cells, BRET", "IC50 [µM]": 9.97}
{"SMILES": "OC1(c2ccc(Cl)c(C(F)(F)F)c2)CCN(CCCC(c2ccc(F)cc2)c2ccc(F)cc2)CC1", "target": "SLC18A2", "assay": "transporter uptake, inhibitor, radiometric", "setting": "cell membranes", "IC50 [µM]": 0.594}
{"SMILES": "COc1ccnc(C[S+]([O-])c2nc3ccc(OC(F)F)cc3[nH]2)c1OC (centres unmarked)", "target": "CA1", "assay": "enzyme activity, inhibitor, absorbance", "setting": "pH 7.4", "IC50 [µM]": 10.6}
{"SMILES": "N#Cc1ccc2[nH]cc(CCCCN3CCN(c4ccc5oc(C(N)=O)cc5c4)CC3)c2c1", "target": "SLC18A2", "assay": "transporter uptake, inhibitor, radiometric", "setting": "cell membranes", "IC50 [µM]": 0.069}
{"SMILES": "CC(=O)N1C[C@@H](C)[C@](O)(c2c(C)cc(-c3ccnc4[nH]cc(F)c34)cc2F)[C@@H](C)C1", "target": "LATS1", "assay": "target engagement in cells, BRET", "IC50 [µM]": 0.077}
